# In ChEMBL document CHEMBL3351868, “Structure-affinity relationships and pharmacological characterization of new alkyl-resorcinol cannabinoid receptor ligands: Identification of a dual cannabinoid receptor/TRPA1 channel agonist” (Bioorg Med Chem, 2014):
# Calls of active or inactive are those of the source. The calls are words filed in the database; no cut-off is given here.
# Columns and labels:
# Homo sapiens [1] = species: Homo sapiens; assay: Selectivity index, ratio of Ki for human recombinant CB2 receptor to Ki for human recombinant CB1 receptor
# [2] = biological target: Transient receptor potential cation channel subfamily A member 1 (Rattus norvegicus) (UniProt Q6RI86); assay: Agonist activity at rat recombinant TRPA1 expressed in HEK293 cells assessed as increase in intracellular calcium level by fluorescence assay relative to isothiocyanate; assay type: cell-based
# Chain of Transient receptor potential cation channel subfamily A member 1 (Rattus norvegicus) (Q6RI86 whole entry): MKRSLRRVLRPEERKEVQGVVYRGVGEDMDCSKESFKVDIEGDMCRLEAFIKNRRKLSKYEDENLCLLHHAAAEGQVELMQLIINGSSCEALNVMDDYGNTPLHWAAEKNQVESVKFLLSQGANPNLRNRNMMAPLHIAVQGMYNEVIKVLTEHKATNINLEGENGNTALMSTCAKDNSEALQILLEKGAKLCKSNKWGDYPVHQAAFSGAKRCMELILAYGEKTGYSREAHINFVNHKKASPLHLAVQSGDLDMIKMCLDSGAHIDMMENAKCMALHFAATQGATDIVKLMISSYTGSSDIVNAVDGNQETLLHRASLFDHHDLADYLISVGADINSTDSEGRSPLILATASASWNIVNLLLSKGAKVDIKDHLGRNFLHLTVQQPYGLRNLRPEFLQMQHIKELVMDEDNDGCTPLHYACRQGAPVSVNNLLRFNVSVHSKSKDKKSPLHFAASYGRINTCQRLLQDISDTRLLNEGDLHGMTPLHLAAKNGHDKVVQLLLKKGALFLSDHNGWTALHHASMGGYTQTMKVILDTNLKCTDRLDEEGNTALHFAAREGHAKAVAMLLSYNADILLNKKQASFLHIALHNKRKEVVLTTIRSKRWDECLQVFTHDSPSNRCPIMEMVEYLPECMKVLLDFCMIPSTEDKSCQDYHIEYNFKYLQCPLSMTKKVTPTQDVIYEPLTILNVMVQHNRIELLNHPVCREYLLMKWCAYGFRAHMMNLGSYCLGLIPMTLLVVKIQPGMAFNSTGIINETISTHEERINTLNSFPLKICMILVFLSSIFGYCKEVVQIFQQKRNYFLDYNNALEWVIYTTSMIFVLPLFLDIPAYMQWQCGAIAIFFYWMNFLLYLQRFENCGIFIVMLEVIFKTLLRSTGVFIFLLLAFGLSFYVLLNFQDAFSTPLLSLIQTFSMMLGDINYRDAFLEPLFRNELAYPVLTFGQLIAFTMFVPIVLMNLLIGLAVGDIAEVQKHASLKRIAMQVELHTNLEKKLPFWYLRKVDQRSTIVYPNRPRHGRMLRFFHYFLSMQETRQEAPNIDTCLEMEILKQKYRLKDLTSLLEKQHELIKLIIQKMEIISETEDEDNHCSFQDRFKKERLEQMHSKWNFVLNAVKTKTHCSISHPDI
# Method in brief: (§1)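 HEK293 cells stably expressing rat TRPA1 were loaded with Fluo-4-AM (4 µM, 1 h, room temperature). Cells stirred in Tyrode's buffer pH 7.4; [Ca2+]i fluorescence read at ex 488/em 516 nm, 25 °C. Wild-type HEK293 response subtracted. Efficacy as percent of 100 µM allyl isothiocyanate. EC50 from sigmoidal fit, n=3.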
# Cannabinoid receptor 1 [3] = biological target: T1, Cannabinoid receptor 1 (Homo sapiens, UniProt P21554); assay: Agonist activity at human recombinant CB1 receptor expressed in CHO cell membranes assessed as stimulation of [35S]GTPgammaS binding relative to basal level; assay type: functional
# T1 sequence (P21554 whole entry): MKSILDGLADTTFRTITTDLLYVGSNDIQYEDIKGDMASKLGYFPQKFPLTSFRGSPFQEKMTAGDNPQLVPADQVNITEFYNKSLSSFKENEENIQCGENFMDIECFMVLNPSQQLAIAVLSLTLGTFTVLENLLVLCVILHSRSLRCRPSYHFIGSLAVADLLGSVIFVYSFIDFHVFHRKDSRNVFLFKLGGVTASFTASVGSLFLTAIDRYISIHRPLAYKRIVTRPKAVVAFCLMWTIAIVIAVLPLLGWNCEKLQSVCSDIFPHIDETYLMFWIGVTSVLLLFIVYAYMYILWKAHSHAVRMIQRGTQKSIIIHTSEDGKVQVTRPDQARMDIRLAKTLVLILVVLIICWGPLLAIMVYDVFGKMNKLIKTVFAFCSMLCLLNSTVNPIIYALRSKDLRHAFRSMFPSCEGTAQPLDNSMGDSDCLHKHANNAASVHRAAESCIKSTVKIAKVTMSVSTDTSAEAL
# Method in brief: (§2)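 Membranes from CHO cells stably expressing human CB1 or CB2, 50 µg protein per well, in Tris buffer with 100 mM NaCl, 5 mM MgCl2, 1 mM DTT, 1 mM EDTA, 0.1% BSA, pH 7.4. Incubated 60 min at 30°C with 0.1 nM [35S]GTPγS, 30 µM GDP and compound in DMSO. Nonspecific binding defined with 30 µM GTPγS. Filtration and scintillation counting. Percent change relative to DMSO control, n=6. EC50/Emax from sigmoidal fit.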
# Mus musculus [4] = assay: Antinociceptive activity in Swiss-Webster mouse assessed as reduction in second phase of formalin-induced nociceptive behavior at 4 mg/kg, ip after 40 mins; assay type: functional, organism-based; set-up: dose 4 mg/kg
# Method in brief: (§3)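 Mice received compound or vehicle (0.9% NaCl) i.p. 10 min before formalin (1.25%) injected subcutaneously into the hind paw. Lifting, favouring, licking, shaking and flinching were scored blind as total duration per 5-min bin over 60 min. 8-10 animals per group; one-way ANOVA with Bonferroni test.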
# Cannabinoid receptor 1 [5] = biological target: T1, Cannabinoid receptor 1; assay: Displacement of [3H]CP-55,940 from human recombinant CB1 receptor expressed in HEK293 cell membranes
# Cannabinoid receptor 2 [6] = biological target: T2, Cannabinoid receptor 2 (Homo sapiens, UniProt P34972); assay: Agonist activity at human recombinant CB2 receptor expressed in CHO cell membranes by [35S]GTPgammaS binding assay; assay type: functional; method in brief: as §2
# T2 sequence (P34972 whole entry): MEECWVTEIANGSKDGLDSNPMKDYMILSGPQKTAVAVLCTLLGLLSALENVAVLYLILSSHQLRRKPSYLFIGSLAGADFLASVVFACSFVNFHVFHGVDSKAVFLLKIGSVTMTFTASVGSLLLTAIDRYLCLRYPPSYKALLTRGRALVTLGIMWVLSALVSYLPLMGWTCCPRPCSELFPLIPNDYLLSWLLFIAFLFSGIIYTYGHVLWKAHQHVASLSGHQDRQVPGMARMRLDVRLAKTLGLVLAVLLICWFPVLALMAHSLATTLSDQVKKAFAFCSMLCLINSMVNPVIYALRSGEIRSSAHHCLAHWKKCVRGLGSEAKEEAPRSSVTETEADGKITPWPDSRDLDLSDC
# Cannabinoid receptor 1 [7] = biological target: T1, Cannabinoid receptor 1; assay: Agonist activity at human recombinant CB1 receptor expressed in CHO cell membranes by [35S]GTPgammaS binding assay; assay type: functional; method in brief: as §2
# Cannabinoid receptor 2 [8] = biological target: T2, Cannabinoid receptor 2; assay: Displacement of [3H]CP-55,940 from human recombinant CB2 receptor expressed in HEK293 cell membranes
# [9] = biological target: T3, Transient receptor potential cation channel subfamily V member 1 (Homo sapiens, UniProt Q8NER1); assay: Agonist activity at human recombinant TRPV1 expressed in HEK293 cells assessed as increase in intracellular calcium level by fluorescence assay relative to ionomycin; assay type: cell-based
# T3 sequence (Q8NER1 whole entry): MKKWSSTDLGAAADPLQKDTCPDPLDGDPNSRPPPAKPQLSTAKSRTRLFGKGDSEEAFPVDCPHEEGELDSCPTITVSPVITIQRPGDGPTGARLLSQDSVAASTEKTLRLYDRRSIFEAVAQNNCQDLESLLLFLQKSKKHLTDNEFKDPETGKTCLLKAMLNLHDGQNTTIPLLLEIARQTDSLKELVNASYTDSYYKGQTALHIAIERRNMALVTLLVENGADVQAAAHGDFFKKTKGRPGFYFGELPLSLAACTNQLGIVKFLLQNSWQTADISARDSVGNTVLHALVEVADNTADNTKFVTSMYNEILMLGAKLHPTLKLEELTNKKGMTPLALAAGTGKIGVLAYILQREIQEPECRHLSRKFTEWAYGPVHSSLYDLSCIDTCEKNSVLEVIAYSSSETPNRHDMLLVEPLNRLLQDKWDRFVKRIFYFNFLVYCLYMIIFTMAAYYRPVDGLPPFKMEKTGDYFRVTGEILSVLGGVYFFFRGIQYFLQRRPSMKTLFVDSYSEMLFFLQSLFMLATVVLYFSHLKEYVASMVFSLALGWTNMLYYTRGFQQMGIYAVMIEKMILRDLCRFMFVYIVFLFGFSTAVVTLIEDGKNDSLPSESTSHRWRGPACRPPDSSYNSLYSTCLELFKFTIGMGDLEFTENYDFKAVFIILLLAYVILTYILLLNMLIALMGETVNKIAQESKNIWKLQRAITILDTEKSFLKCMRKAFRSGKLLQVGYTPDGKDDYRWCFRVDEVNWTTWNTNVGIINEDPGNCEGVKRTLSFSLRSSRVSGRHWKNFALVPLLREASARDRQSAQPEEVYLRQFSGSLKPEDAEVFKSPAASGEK
# Method in brief: (§4)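 HEK293 cells stably expressing human TRPV1 were loaded with Fluo-4-AM (4 µM, 1 h, room temperature). Cells stirred in Tyrode's buffer pH 7.4; fluorescence read at ex 488/em 516 nm, 25 °C. Wild-type HEK293 response subtracted. Efficacy as percent of 4 µM ionomycin. EC50 from sigmoidal fit, n=3.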
# Cannabinoid receptor 2 [10] = biological target: T2, Cannabinoid receptor 2; assay: Agonist activity at human recombinant CB2 receptor expressed in CHO cell membranes assessed as stimulation of [35S]GTPgammaS binding relative to basal level; assay type: functional; method in brief: as §2
# Homo sapiens [11] = species: Homo sapiens; assay: Selectivity index, ratio of Ki for human recombinant CB1 receptor to Ki for human recombinant CB2 receptor
# Mus musculus [12] = assay: Toxicity in Swiss-Webster mouse formalin-induced pain model assessed as induction of abdominal writhing at >4 mg/kg, ip; assay type: organism-based, Abdomen; conditions: in vivo; method in brief: as §3
# [13] = biological target: T3, Transient receptor potential cation channel subfamily V member 1; assay: Antagonist activity against human recombinant TRPV1 expressed in HEK293 cells assessed as reduction in capsaicin-induced intracellular calcium response pre-incubated 5 mins before capsaicin addition by fluorescence assay; assay type: cell-based
# Method in brief: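 Human TRPV1-HEK293 cells loaded with Fluo-4 in Tyrode's buffer pH 7.4, 25 °C. Compound added 5 min before 0.1 µM capsaicin. IC50 taken as half-maximal inhibition of the capsaicin-induced [Ca2+]i rise, n=3.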
# [14] = Cytotoxicity against mouse NIH/3T3 cells after 24 hrs by neutral red assay; assay type: cell-based; conditions: NIH3T3, 24 h
# Method in brief: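 NIH3T3 mouse fibroblasts in DMEM with 10% FCS were seeded and after 24 h exposed to compound in DMSO (5-200 µM, six replicates) for 24 h. Viability measured by neutral red uptake (3 h dye incubation, then acetic acid/ethanol extraction). IC50 derived.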
# Mus musculus [15] = assay: Antinociceptive activity in Swiss-Webster mouse assessed as reduction in second phase of formalin-induced nociceptive behavior at 3 and 4 mg/kg, ip; assay type: functional, organism-based; set-up: dose 4 mg/kg; method in brief: as §3
# [16] = biological target: T4, Transient receptor potential cation channel subfamily A member 1 (Rattus norvegicus, UniProt Q6RI86); assay: Antagonist activity at rat recombinant TRPA1 expressed in HEK293 cells assessed as reduction in isothiocynate-induced increase in intracellular calcium response by fluorescence assay; assay type: cell-based
# T4 sequence (Q6RI86 whole entry): as the sequence (Q6RI86 whole entry) above
# Method in brief: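 Rat TRPA1-HEK293 cells loaded with Fluo-4 in Tyrode's buffer pH 7.4, 25 °C. Compound given as a 5 min pre-incubation before 100 µM allyl isothiocyanate. IC50 for half-maximal inhibition of the agonist-evoked [Ca2+]i rise, n=3.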
# [17] = biological target: T3, Transient receptor potential cation channel subfamily V member 1; assay: Agonist activity at human recombinant TRPV1 expressed in HEK293 cells assessed as increase in intracellular calcium level by fluorescence assay; assay type: cell-based; method in brief: as §4
# [18] = biological target: T4, Transient receptor potential cation channel subfamily A member 1; assay: Agonist activity at rat recombinant TRPA1 expressed in HEK293 cells assessed as increase in intracellular calcium level by fluorescence assay; assay type: cell-based; method in brief: as §1
smiles,measurement,setting,value
C=CCNC(=O)CCCCCCCOc1cc(O)cc(C(C)(C)CCCCCC)c1,Ratio Ki,Homo sapiens [1],1.02
same,Efficacy,[2],51.3%
same,Emax,Cannabinoid receptor 1 [3],60.6%
same,Activity,Mus musculus [4],Active
same,Ki,Cannabinoid receptor 1 [5],0.00722 µM
same,EC50,Cannabinoid receptor 2 [6],0.0447 µM
same,EC50,Cannabinoid receptor 1 [7],0.138 µM
same,Ki,Cannabinoid receptor 2 [8],0.00736 µM
same,Efficacy,[9],18.6%
same,Emax,Cannabinoid receptor 2 [10],13.4%
same,Ratio Ki,Homo sapiens [11],0.98
same,Activity,Mus musculus [12],Toxic
same,IC50,[13],23.9 µM
same,IC50,[14],188 µM
same,Activity,Mus musculus [15],Active
same,IC50,[16],7.4 µM
same,EC50,[17],6.9 µM
same,EC50,[18],2.7 µM
